Measured values published in ChEMBL document CHEMBL4052824, “Interfering with HuR-RNA Interaction: Design, Synthesis and Biological Characterization of Tanshinone Mimics as Novel, Effective HuR Inhibitors” (J Med Chem, 2018).
Activity calls are given as the source filed them. The rule behind the calls is not given here.

Tests used:
ELAV-like protein 1 [1] = target: T1, ELAV-like protein 1 (Homo sapiens, UniProt Q15717); assay: Binding affinity to human full length recombinant His-tagged HuR expressed in Escherichia coli […] assessed as inhibition of interaction with single-strand Bi-AU RNA probe by AlphaScreen assay
MDA-MB-231 [2] = assay: Cytotoxicity against human MDA-MB-231 cells assessed as decrease in cell viability after 72 hrs by OZBlue assay; conditions: MDA-MB-231, 72 h
ELAV-like protein 1 [3] = target: T1, ELAV-like protein 1; assay: Binding affinity to human full length recombinant HuR expressed in Escherichia coli […] assessed as inhibition of interaction with 5'-DY681-labeled AU-rich RNA probe at 5 uM after 30 mins by REMSA
Procedure, shortened: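 Non-denaturing, non-cross-linked REMSA: full-length recombinant His-tagged HuR (E. coli-expressed) in at least 10-fold excess incubated 30 min with 75 fmol 5′-DY681-labeled AU-rich RNA probe plus DMSO or compound at 5 μM; reduction of shifted probe band scored qualitatively.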

MCF7 [4] = assay: Cytotoxicity against human MCF7 cells assessed as decrease in cell viability after 72 hrs by OZBlue assay; conditions: MCF7, 72 h
PANC-1 [5] = assay: Cytotoxicity against human PANC1 cells assessed as decrease in cell viability after 72 hrs by OZBlue assay; conditions: PANC-1, 72 h
[6] = Binding affinity to 5'-DY681-labeled AU-rich RNA probe (unknown origin) at 5 uM after 30 mins by REMSA
Procedure, shortened: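 Non-denaturing, non-cross-linked gel-shift assay: 75 fmol of 5′-DY681-labeled AU-rich RNA probe incubated 30 min with compound at 5 μM, with DMSO as control. The probe was read by its fluorescent label to detect a shift or loss of the free RNA band.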

MDA-MB-231 [7] = assay: Antimigratory activity in human MDA-MB-231 cells at 5 to 20 uM after 24 to 48 hrs by scratch assay; assay type: functional, cell-based
Procedure, shortened: (§1)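 Scratch assay: monolayers in DMEM with 10% FBS wounded with a pipette tip, then treated with DMSO or compound; the same field imaged at 0, 24 and 48 h at 5× magnification and residual open wound area measured. Student t test.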

MCF7 [8] = assay: Downregulation of HPRT1 mRNA expression in human MCF7 cells at 5 uM after 6 hrs by qRT-PCR method; assay type: functional, cell-based
Procedure, shortened: (§2)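 MCF7 cells treated with 5 μM compound or DMSO for 6 h. Total RNA extracted, transcript levels measured by qRT-PCR and normalized to RNA18s. Biological triplicate, mean ± SD, t test versus control.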

PANC-1 [9] = assay: Antimigratory activity in human PANC1 cells at 5 to 20 uM after 24 to 48 hrs by scratch assay; assay type: functional, cell-based; procedure, shortened: as §1
[10] = Binding affinity to TNF AU-rich elements (unknown origin) at 10 uM by CD spectroscopic method
Procedure, shortened: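 Circular dichroism of TNF-ARE RNA (10 μM final) with compound (10 μM) in 10 mM sodium phosphate, pH 7.3. Spectra were recorded at 240–350 nm and 100 nm/min. The spectrum of compound alone (10 μM) in the same buffer was subtracted, and Δε was plotted to judge any change in RNA conformation.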

MCF7 [11] = assay: Downregulation of RPLP0 mRNA expression in human MCF7 cells at 5 uM after 6 hrs by qRT-PCR method; assay type: functional, cell-based; procedure, shortened: as §2
ELAV-like protein 1 [12] = target: T1, ELAV-like protein 1; assay: Change in HuR localization from nucleus to cytoplasm in human MCF7 cells at 1 uM after 3 hrs by DAPI staining-based immunofluorescence method; assay type: cell-based
Procedure, shortened: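 MCF7 cells, 8.000/well, treated 3 h alongside DMSO control, then fixed in 3.7% PFA for 15 min at RT. Permeabilised 10 min (200 mM sucrose, 0.2% Triton X-100) and blocked 15 min in 2% BSA. Stained with anti-HuR (1:250), Alexa 594 secondary (1:500) and DAPI (1.5 μg/mL). Imaged at 40×, 13 fields/well. Read-out: nuclear/cytoplasmic HuR ratio, mean of single cells per well.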

T1 sequence (Q15717 whole entry): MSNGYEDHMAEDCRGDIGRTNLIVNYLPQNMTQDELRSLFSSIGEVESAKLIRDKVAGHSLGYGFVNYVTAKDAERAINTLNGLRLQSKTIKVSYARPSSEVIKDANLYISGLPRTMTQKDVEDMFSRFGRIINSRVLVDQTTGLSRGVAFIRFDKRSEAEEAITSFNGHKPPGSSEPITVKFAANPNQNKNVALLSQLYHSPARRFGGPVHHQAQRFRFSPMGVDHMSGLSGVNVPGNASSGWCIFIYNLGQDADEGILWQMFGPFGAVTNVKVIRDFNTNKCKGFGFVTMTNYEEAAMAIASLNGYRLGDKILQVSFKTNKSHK

Structure (SMILES): COc1ccc(-c2cn(S(=O)(=O)c3ccccc3)c3c2C(=O)C(=O)C=C3)cc1
- Ki (ELAV-like protein 1 [1]): > 0.2 µM

Structure (SMILES): O=C1C=C(c2ccccc2)c2c(c(-c3ccccc3)cn2S(=O)(=O)c2ccccc2)C1=O
- Ki (ELAV-like protein 1 [1]): > 0.1 µM

Structure (SMILES): Cc1ccccc1-c1cn(S(=O)(=O)c2ccccc2)c2c1C(=O)C(=O)C=C2
- IC50 (MDA-MB-231 [2]): 47.2 µM
- inhibition (ELAV-like protein 1 [3]): Active
- IC50 (MCF7 [4]): 58.5 µM
- IC50 (PANC-1 [5]): 25.9 µM

Structure (SMILES): O=C1C=Cc2c(c(-c3ccccc3)cn2S(=O)(=O)c2ccccc2)C1=O
- IC50 (MDA-MB-231 [2]): 24.2 µM
- Activity [6]: inactive
- Activity (MDA-MB-231 [7]): Active
- Activity (MCF7 [8]): inactive
- Activity (PANC-1 [9]): Active
- IC50 (MCF7 [4]): 32.7 µM
- Activity [10]: inactive
- IC50 (PANC-1 [5]): 26.5 µM
- Activity (MCF7 [11]): inactive

Structure (SMILES): COc1ccc(SC2=CC(=O)C(=O)c3c(-c4ccccc4)cn(S(=O)(=O)c4ccccc4)c32)cc1
- IC50 (MDA-MB-231 [2]): 14.3 µM
- IC50 (MCF7 [4]): 23.5 µM
- IC50 (PANC-1 [5]): 13.6 µM

Structure (SMILES): CC1=CC(=O)C(=O)c2c(-c3ccccc3)cn(S(=O)(=O)c3ccccc3)c21
- Ki (ELAV-like protein 1 [1]): > 0.2 µM

Structure (SMILES): Cc1cccc2c3c(ccc12)C1=C(C(=O)C3=O)[C@@H](C)CO1 [DIHYDROTANSHINONE I]
- IC50 (MDA-MB-231 [2]): 8.99 µM
- Activity (ELAV-like protein 1 [12]): inactive
- Ki (ELAV-like protein 1 [1]): 0.05 µM
- IC50 (MCF7 [4]): 3.73 µM
- IC50 (PANC-1 [5]): 2.91 µM

Structure (SMILES): O=C1C=C(c2ccc([N+](=O)[O-])cc2)c2c(c(-c3ccccc3)cn2S(=O)(=O)c2ccccc2)C1=O
- Ki (ELAV-like protein 1 [1]): > 0.1 µM

Structure (SMILES): CN(C)c1ccc(-c2cn(S(=O)(=O)c3ccccc3)c3c2C(=O)C(=O)C=C3)cc1
- Ki (ELAV-like protein 1 [1]): > 0.1 µM

Structure (SMILES): O=C(O)Cc1ccc(SC2=CC(=O)C(=O)c3c(-c4ccccc4)cn(S(=O)(=O)c4ccccc4)c32)cc1
- inhibition (ELAV-like protein 1 [3]): Active

Structure (SMILES): O=C1C(=O)c2c(-c3ccccc3)cn(S(=O)(=O)c3ccccc3)c2C2=C1C1C=CC2CC1 (stereo unspecified)
- Ki (ELAV-like protein 1 [1]): > 0.3 µM

Structure (SMILES): O=C1C=Cc2c(c(-c3ccccc3)cn2S(=O)(=O)c2ccc([N+](=O)[O-])cc2)C1=O
- inhibition (ELAV-like protein 1 [3]): Active

Structure (SMILES): O=C1C=C(Sc2ccccc2)c2c(c(-c3ccccc3)cn2S(=O)(=O)c2ccccc2)C1=O
- IC50 (MDA-MB-231 [2]): 23.8 µM
- inhibition (ELAV-like protein 1 [3]): Active
- IC50 (MCF7 [4]): 28.7 µM
- IC50 (PANC-1 [5]): 24.9 µM

Structure (SMILES): O=C1C=Cc2c(c(-c3ccccc3)cn2S(=O)(=O)c2cccc(F)c2)C1=O
- Ki (ELAV-like protein 1 [1]): > 0.1 µM

Structure (SMILES): COc1cccc(-c2cn(S(=O)(=O)c3ccccc3)c3c2C(=O)C(=O)C=C3)c1
- Ki (ELAV-like protein 1 [1]): > 0.2 µM

Structure (SMILES): O=C1C=Cc2c(c(-c3ccccc3)cn2S(=O)(=O)c2cccc([N+](=O)[O-])c2)C1=O
- Ki (ELAV-like protein 1 [1]): > 0.1 µM
